# Hits are enriched below; roughly 2.2% of the tested compounds scored in any of these assays.
# UBC13 inh – blocks human UBC13 polyubiquitin chain formation; TR-FRET; inhibition, % at 20 µM; actives 0.47% (n = 330,000); in the data active means inhibition above about 45%, passing the limit was not always enough
# GSTO1 inh – GSTO1 inhibition, counter-screen for RBBP9 inhibitors | P78417 | recombinant GSTO1, activity-based probe fluorescence polarization | inhibition, % at 5.96 µM | actives 1.1% (n = 300,000);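 active means inhibition above the campaign mean inhibition plus 3 SD, cut at about 35% in these data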;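 further: 0% = GSTO1-1 with DMSO and 100% = wells lacking GSTO1-1 enzyme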
# PAD4 FP inh – inhibitors of human PAD4. Q9UM07. recombinant PAD4, RCA probe fluorescence polarization. inhibition, % at 6.36 µM. actives 0.41% (n = 330,000). AID 485272;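 active means percent inhibition above a cutoff equal to the mean of all tested compounds plus 3 SD, cut at about 15% in these data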;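 further: 0% = PAD4 with RCA probe and DMSO and 100% = probe without PAD4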
# Target sequence (Q9UM07 whole entry, looked up): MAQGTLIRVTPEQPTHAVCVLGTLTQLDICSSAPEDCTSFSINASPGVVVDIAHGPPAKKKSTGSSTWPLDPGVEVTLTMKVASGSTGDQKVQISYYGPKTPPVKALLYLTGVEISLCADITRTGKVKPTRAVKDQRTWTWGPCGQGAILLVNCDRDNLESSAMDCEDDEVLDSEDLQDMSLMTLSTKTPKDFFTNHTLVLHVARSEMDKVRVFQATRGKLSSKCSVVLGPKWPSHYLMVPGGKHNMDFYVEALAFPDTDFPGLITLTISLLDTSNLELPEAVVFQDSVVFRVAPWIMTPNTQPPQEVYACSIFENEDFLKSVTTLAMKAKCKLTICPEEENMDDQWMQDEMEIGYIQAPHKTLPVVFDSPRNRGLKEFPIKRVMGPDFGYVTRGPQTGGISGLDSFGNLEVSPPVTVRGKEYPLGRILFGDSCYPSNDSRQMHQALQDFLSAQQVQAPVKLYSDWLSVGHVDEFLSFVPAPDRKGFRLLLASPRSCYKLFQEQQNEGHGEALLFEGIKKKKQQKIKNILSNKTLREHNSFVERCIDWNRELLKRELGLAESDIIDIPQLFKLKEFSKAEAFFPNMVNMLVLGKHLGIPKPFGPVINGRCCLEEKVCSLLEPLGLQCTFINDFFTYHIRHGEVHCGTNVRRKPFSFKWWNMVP
# Apaf-1 inh – human Apaf-1 inhibition; actives 0.71% (n = 330,000); O14727; inhibition, % at 20 µM; reconstituted apoptosome caspase-3 activity, DEVD-Rh110 fluorescence; active means inhibition of at least 40% at 20 µM;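 further: plate controls were DMSO wells for no effect and DEVD-CHO caspase inhibitor wells for full effect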
#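 System: Apoptosome proteins | Medium: Hepes pH 7.5 with detergent and BSA | Also added: Cytochrome c trigger plus (Z-DEVD)2-Rh110 caspase-3 substrate | Incubation: 30 min compound preincubation, 50 min activation, room temperature | Detection: Rhodamine 110 fluorescence at Ex 480/Em 540 nm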
# Rin1 Abl inh – human Rin1-Abl interaction inhibition; P00519+Q13671; TR-FRET Rin1/Abl binding, biochemical; inhibition, % at 7.35 µM; actives 0.4% (n = 360,000); in the data active means inhibition above about 5%, passing the limit was not always enough
# SUMO HTRF inh – SUMOylation inhibition; HTRF SUMOylation assay, SAE1/SAE2 + UBC9, in vitro; inhibition, % at 35 µM; actives 0.36% (n = 290,000); AID 2006; in the data active means inhibition above about 50%, passing the limit was not always enough
# Apaf-1 inh conf – Apaf-1 inhibition, single-dose confirmed. actives 25% (n = 1,800). shares compounds with Apaf-1 inh. reconstituted apoptosome, caspase-3 DEVD-Rh110 fluorescence. inhibition, % at 20 µM. AID 504614;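 active means mean inhibition of at least 40% at 20 µM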;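 further: plate controls were DMSO wells for no effect and DEVD-CHO caspase inhibitor control wells for full effect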
# Rh110 interf inh – interferes with Rh110 fluorescence, flagging false Apaf-1 inhibitors | shares compounds with Apaf-1 inh | Rh110 fluorescence interference, quenched caspase reaction | activation (fluorescence interference), % at 20 µM | 1,800 tested, under 10 active | AID 504615;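 active means signal rise of 40% or more at 20 µM, treated as a fluorescence artifact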
# Apaf1 inh interf – Apaf-1 inhibitor counter-screen fluorescence artifact; shares compounds with Apaf-1 inh; fluorescence interference counterscreen, Apaf-1 assay format; IC50, µM; 460 tested, under 10 active; AID 588538; call rule not given here
# An asterisk follows results filed as active; . = no result given.
SMILES,UBC13 inh,GSTO1 inh,PAD4 FP inh,Apaf-1 inh,Rin1 Abl inh,SUMO HTRF inh,Apaf-1 inh conf,Rh110 interf inh,others
COc1ccc(-n2nc3cc(N)c(Br)cc3n2)cc1,2.6,16.9,-9.2,69.1*,-2.7,8.1,4.1,4.2,
O=C(C1COc2ccccc2O1)N1CCN(Cc2ccc(Br)cc2F)CC1 (configuration not stated),4.9,2.1,0.7,18.7,2.0,-10.8,.,.,
N#C/C(=C/c1cn(-c2ccccc2)nc1-c1cccc(OCc2ccc(F)cc2)c1)C(=O)NCCCn1ccnc1,-14.5,-14.7,1.7,43.9*,2.9,-11.9,26.4,9.2,
CCN1CCN(c2ccc(S(=O)(=O)N3CCCCC3)cc2NC(=O)/C=C/c2cc(OC)ccc2OC)CC1,32.3,-0.1,-5.6,45.5*,-1.4,22.7,15.1,2.1,
Cc1ccc(C)c(CC(=O)N2CCCC(c3cc(C(=O)NCc4cccnc4)no3)C2)c1 (configuration not stated),.,.,.,.,1.7,.,.,.,
O=C1c2ccccc2-c2nnc(-c3ccc(O)cc3)cc21,-47.3,10.4,-19.3,90.7*,-0.6,-17.1,11.1,0.5,
CC(=O)N1N=C(c2cccc([N+](=O)[O-])c2)OC1c1ccc(Br)cc1 (configuration not stated),5.5,-5.5,0.6,-1.4,1.0,-3.4,.,.,
COc1ccc2c(c1)Cc1sc(NC(=O)c3cccs3)nc1-2,-18.0,5.3,-6.3,86.8*,-3.3,81.9,43.6*,2.4,Apaf1 inh interf=>100
Cc1nn2c(-c3ccncc3)nnc2c2ccccc12,-3.0,2.1,-2.7,73.6*,-1.8,8.4,85.6*,0.7,Apaf1 inh interf=>100
Cc1ccc(NC(=S)Nc2cccc3ccccc23)cc1,0.3,2.1,-13.1,31.5,-2.6,89.8,.,.,
COc1ccc(CCNC(=O)CSc2nc3c(c(=O)n(C)c(=O)n3C)n2C)cc1OC,1.4,0.2,-1.3,-3.8,0.9,18.7,.,.,
O=S(=O)(/N=C/N1CCOCC1)c1ccc(Cl)cc1,9.4,5.7,-1.1,42.5*,3.8,13.3,10.7,-2.9,
C#CCOCCOCCOCCNc1nc(N2CCN(C(=O)[C@H]([C@@H](C)CC)n3cc(CCCCN)nn3)CC2)nc(N2CCN(C(=O)[C@H](CCCCN)n3cc(CC(C)O)nn3)CC2)n1 (some centres not stated),19.7,1.7,-0.6,17.4,1.0,.,.,.,
CSc1nc(N)c(C(=O)N(c2ccccc2)c2ccccc2)s1,.,.,.,.,2.1,.,.,.,
COc1ccc(C(=O)Nc2nc3c(s2)Cc2cc(OC)ccc2-3)cc1,-51.9,5.1,-16.8,96.6*,-2.5,80.2,59.0*,4.2,Apaf1 inh interf=>100
NC1=C(c2ccc([N+](=O)[O-])cc2)C(=O)CO1,4.4,-4.0,-0.8,-4.0,-3.6,15.5,.,.,
Fc1cccc(CCN2CCNC[C@H]2Cc2cccc3ccccc23)c1,38.9,-1.7,3.0,43.0*,0.3,.,8.2,2.4,
CC(Cl)C(=O)N1c2ccccc2CCc2ccccc21 (configuration not stated),0.8,2.9,-6.7,3.2,2.4,-2.8,.,.,
C[C@@H]1CN([C@@H](C)CO)C(=O)c2c(c3ccccc3n2C)-c2ccccc2CO[C@H]1CN(C)C(=O)[C@H](C)c1ccccc1,.,.,.,.,-0.9,.,.,.,
O=C(COc1cccc(-n2cnnn2)c1)Nc1ccc([N+](=O)[O-])cc1,3.0,12.6,2.6,8.2,0.9,14.5,.,.,
Nc1ccc2cn[nH]c2c1,-15.5,5.6,-2.6,52.4*,-4.3,12.4,29.9,-5.0,
Cc1ccc(/C=C/c2onc(C)c2S(=O)(=O)N2CCC(C(=O)N3CCN(C)CC3)CC2)cc1,11.0,0.3,3.6,45.4*,-6.1,-10.7,14.6,11.0,
O=C(Cn1nnc(-c2ccc(Cl)cc2)n1)NC(=O)NC1CCCC1,.,.,.,.,3.5,.,.,.,
CN1CCN(c2ccc(Cl)cc2NC(=O)CN2C(=O)NC(C)(c3ccccc3)C2=O)CC1 (configuration not stated),11.9,-8.7,-9.1,37.8,2.8,.,.,.,
